{"data": "Measurements of several laboratories", "note": "Lines come from different studies, so protocols differ."}
{"Structure (SMILES)": "CCN(CC)CCCC[C@H](NC(=O)[C@H](CC(C)C)NC(=O)[C@H](C)NC(=O)[C@H](Cc1ccccc1)NC(=O)c1ccc(C(C)(C)C)cc1)C(=O)N[C@@H](CO)C(=O)OC", "test system": "male Swiss mouse, blood", "setting": "intravenous, 3 mg/kg", "quantity": "Vd", "value": "0.19 L/kg"}
{"Structure (SMILES)": "N=C(N)NCCC[C@@H](NC(=O)[C@@H](N)Cc1ccccc1)C(=O)N[C@@H](Cc1ccccc1)C(=O)N[C@@H](CCCCN)C(N)=O", "test system": "human, plasma", "setting": "subcutaneous, 25 mg, multiple doses, once daily, patients", "quantity": "half-life", "value": "4 h"}
{"Structure (SMILES)": "COc1cc(C(=O)NC2CCN(C)CC2)c(F)cc1Nc1ncc(C(F)(F)F)c(Oc2cccc3c2C(=O)N(C)C3)n1", "test system": "human, plasma", "setting": "oral, 25 mg, multiple doses, once daily, patients", "quantity": "half-life", "value": "27.9 h"}
{"Structure (SMILES)": "CCCCCCCC(=O)NC[C@H](NC(=O)[C@H](CO)NC(=O)CN)C(=O)N[C@@H](Cc1ccccc1)C(=O)N[C@@H](CC(C)C)C(=O)N[C@@H](CO)C(=O)N1CCC[C@H]1C(=O)N[C@@H](CCC(=O)O)C(=O)O", "test": "chemical stability", "test system": "PBS", "setting": "1 mM, 24 h, pH 7.4", "quantity": "compound remaining", "value": "100%"}
{"Structure (SMILES)": "COc1ccc(NC(=O)N2CCCCN3[C@H](CN(C)C)[C@H](c4ccc(C#Cc5ccccc5)cc4)[C@@H]3C2)cc1", "test system": "mouse, plasma", "setting": "intravenous", "quantity": "Vd", "value": "29 L/kg"}
{"Structure (SMILES)": "Nc1ncnc2c1ncn2[C@@H]1O[C@@H]2COP(=O)([S-])O[C@@H]3[C@H](O)[C@@H](COP([O-])(=S)O[C@H]2[C@H]1O)O[C@H]3n1cnc2c(N)ncnc21.[Na+].[Na+] (some centres unmarked)", "test": "chemical stability, HPLC", "test system": "bovine, serum", "quantity": "half-life", "value": "67 h"}
{"Structure (SMILES)": "CC(=C/C=C/C(C)=C/C(=O)O)/C=C1\\CCCc2ccccc21", "test system": "human, plasma", "setting": "oral, 10 mg, single dose, fasted, healthy volunteers", "quantity": "half-life", "value": "5.76 h"}
{"Structure (SMILES)": "Cc1nonc1Cn1nnc2c(N3CC[C@H](O)C3)nc(C(C)(C)C)nc21", "test system": "C57BL/6 mouse, plasma", "setting": "intravenous", "quantity": "Vd", "value": "4.1 L/kg"}
{"Structure (SMILES)": "CN[C@H](CC(C)C)C(=O)N[C@H]1C(=O)N[C@@H](CC(N)=O)C(=O)N[C@H]2C(=O)NC3C(=O)N[C@H](C(=O)N[C@H](C(=O)NCCC[N+](C)(C)C)c4cc(O)cc(O)c4-c4cc3ccc4O)[C@H](O)c3ccc(c(Cl)c3)Oc3cc2cc(c3OC2OC(CO)C(O)[C@H](O)[C@@H]2O[C@H]2CC(C)(NCc3ccc(-c4ccc(Cl)cc4)cc3)[C@H](O)[C@H](C)O2)Oc2ccc(cc2Cl)[C@H]1O (some centres unmarked)", "test system": "mouse, plasma", "setting": "intravenous, 10 mg/kg", "quantity": "Vd", "value": "1.25 L/kg"}
{"Structure (SMILES)": "Cc1nc([C@@](C)(CC2CC2)NC(=O)c2cc(OCC(F)(F)F)c(C3CC3)cn2)no1", "test system": "C57BL/6 mouse, plasma", "setting": "intravenous", "quantity": "Vd", "value": "4 L/kg"}
{"Structure (SMILES)": "C=CCNc1c(O)cc2c(O)c1C[C@@H](C)C[C@H](OC)[C@H](O)[C@@H](C)/C=C(\\C)[C@H](OC(N)=O)[C@@H](OC)/C=C\\C=C(/C)C(=O)N2", "test system": "human, plasma", "setting": "intravenous, 400 mg/m², patients, infusion", "quantity": "half-life", "value": "2.27 h"}
